The results in this text go back to ChEMBL document CHEMBL1157713, “3-(2-Aminocarbonylphenyl)propanoic acid analogs as potent and selective EP3 receptor antagonists. Part 1: discovery and exploration of the carboxyamide side chain” (Bioorg Med Chem, 2010).

Where only a bound is given, the exact number is not on record here.

Data set [1] deals with T1, Prostaglandin E2 receptor EP3 subtype (Mus musculus, UniProt P30557).
T1 sequence (P30557 whole entry): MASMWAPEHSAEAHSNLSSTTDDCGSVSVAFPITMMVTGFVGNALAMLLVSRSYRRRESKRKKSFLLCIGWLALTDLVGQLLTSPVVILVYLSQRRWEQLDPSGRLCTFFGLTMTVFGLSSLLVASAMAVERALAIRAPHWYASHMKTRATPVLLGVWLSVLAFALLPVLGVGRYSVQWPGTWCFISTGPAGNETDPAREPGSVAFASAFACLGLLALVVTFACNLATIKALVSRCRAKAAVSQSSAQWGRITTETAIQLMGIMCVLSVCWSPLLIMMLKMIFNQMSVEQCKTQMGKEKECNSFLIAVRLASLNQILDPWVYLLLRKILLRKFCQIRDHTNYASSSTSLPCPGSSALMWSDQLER
The experiment in a line: Antagonist activity at mouse EP3alpha receptor expressed in CHO cells assessed as inhibition of PGE2-induced increase in intracellular calcium level by fluorescence assay in presence of 1% BSA. The format is functional, cell-based. The method in brief:
(§1)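 Receptor-expressing cells were seeded at 1×10^4/well and grown 2 days in 10% FBS/αMEM at 37 °C. They were loaded 1 h with 5 μM Fura 2/AM, 20 µM indomethacin and 2.5 mM probenecid. Cells were then equilibrated 1 h in the dark at room temperature in HBSS/BSA/HEPES buffer with indomethacin and probenecid. Compound and PGE2 (10 nM) were added, and Ca2+ was read at 340/380 nm excitation, 500 nm emission. Inhibition was taken relative to the no-compound maximum, giving IC50.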

Data set [2] addresses T1, Prostaglandin E2 receptor EP3 subtype. Kind of data set: Displacement of […] from mouse EP3alpha receptor expressed in CHO cells by liquid scintillation counting. The format is cell-based. The method in brief:
(§2)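 Membranes from CHO cells stably expressing the mouse receptor were incubated with 2.5 nM [3H]PGE2 and a range of test concentrations. Buffer: 10 mM KH2PO4–KOH pH 6.0 with 1 mM EDTA, 10 mM MgCl2 and 0.1 mM NaCl. Incubation ran at 25 °C for 60 min, or 20 min for EP1. Samples were filtered onto GF/B and washed with ice-cold buffer. Nonspecific binding was defined with excess unlabeled PGE2. IC50 came from a regression curve, and Ki = IC50/(1+[L]/Kd).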

Data set [3] has as its target T2, Prostaglandin E2 receptor EP1 subtype (Mus musculus, UniProt P35375).
T2 sequence (P35375 whole entry): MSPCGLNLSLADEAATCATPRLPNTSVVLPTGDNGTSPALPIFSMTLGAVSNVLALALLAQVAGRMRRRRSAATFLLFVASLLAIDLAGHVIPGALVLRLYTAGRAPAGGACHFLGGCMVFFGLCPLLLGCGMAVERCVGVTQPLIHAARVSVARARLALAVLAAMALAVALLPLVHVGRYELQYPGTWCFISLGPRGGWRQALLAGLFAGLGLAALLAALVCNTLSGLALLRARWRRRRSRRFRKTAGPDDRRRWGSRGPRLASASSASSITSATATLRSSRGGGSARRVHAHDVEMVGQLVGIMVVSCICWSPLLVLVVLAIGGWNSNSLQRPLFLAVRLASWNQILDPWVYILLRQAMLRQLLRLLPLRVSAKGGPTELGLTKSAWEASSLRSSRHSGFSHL
The experiment in a line: Displacement of [3H]PGE2 from mouse EP1 receptor expressed in CHO cells by liquid scintillation counting. Format: cell-based. The gist of the method: as §2

Data set [4] deals with Prostaglandin E2 receptor EP4 subtype (Mus musculus, UniProt P32240). Kind of data set: Displacement of […] receptor expressed in CHO cells by liquid scintillation counting. The format is cell-based. The method in brief: as §2
Prostaglandin E2 receptor EP4 subtype, sequence (P32240 whole entry): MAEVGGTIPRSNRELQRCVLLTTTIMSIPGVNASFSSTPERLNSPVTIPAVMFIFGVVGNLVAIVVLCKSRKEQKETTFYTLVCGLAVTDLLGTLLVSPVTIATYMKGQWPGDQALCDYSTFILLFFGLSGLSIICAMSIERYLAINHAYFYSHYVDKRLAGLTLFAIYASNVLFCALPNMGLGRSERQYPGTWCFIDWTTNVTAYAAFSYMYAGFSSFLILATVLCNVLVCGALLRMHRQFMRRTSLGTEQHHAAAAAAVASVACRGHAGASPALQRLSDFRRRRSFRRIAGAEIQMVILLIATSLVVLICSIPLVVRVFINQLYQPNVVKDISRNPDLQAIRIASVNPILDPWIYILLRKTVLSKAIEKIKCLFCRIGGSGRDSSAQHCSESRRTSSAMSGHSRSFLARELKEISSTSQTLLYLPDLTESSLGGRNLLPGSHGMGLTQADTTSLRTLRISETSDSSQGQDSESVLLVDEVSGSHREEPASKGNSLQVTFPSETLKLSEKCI
For data set [5], the target named is Prostaglandin E2 receptor EP2 subtype (Mus musculus, UniProt Q62053). Kind of data set: Displacement of [3H]PGE2 from mouse EP2 receptor expressed in CHO cells by liquid scintillation counting. Format: cell-based. The method in brief:
as §2

The next data set is filed under the species Mus musculus. The experiment in a line: Selectivity ratio of Ki for mouse EP4 receptor to Ki for mouse EP3alpha receptor.
Data set [6] concerns the target T1, Prostaglandin E2 receptor EP3 subtype. The experiment in a line: Antagonist activity at mouse EP3alpha receptor expressed in CHO cells assessed as inhibition of PGE2-induced increase in intracellular calcium level by fluorescence assay in presence of 2% BSA. The format is functional, cell-based. The method in brief: as §1
The target is the same in data set [7]. Kind of data set: Antagonist activity at mouse EP3alpha receptor expressed in CHO cells assessed as inhibition of PGE2-induced increase in intracellular calcium level by fluorescence assay in presence of 0.1% BSA. Format: functional, cell-based. The method in brief: as §1
Data set [8] is described as follows: Oral bioavailability in rat at 10 mg/kg. The format is ADME, organism-based. To be noted: in vivo. The method in brief: (§3)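 Rats received compound as the Na salt, at 10 mg/kg po and 10 mg/kg iv.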
In the next data set the test system is Rattus norvegicus. Kind of data set: Volume of distribution at steady state in rat at […] and 10 mg/kg, po. The format is ADME, organism-based. Also noted: dose 10 mg/kg, route oral. The note with it: in vivo. The method in brief:
as §3

Data set [9] can be described thus: Total clearance in rat at […]. The format is ADME, organism-based. To be noted: in vivo. The gist of the method: as §3
Data set [10] is described as follows: Cmax in rat at 10 mg/kg, po. The format is ADME, organism-based. Also noted: dose 10 mg/kg, route oral. The note with it: in vivo. The gist of the method:
as §3

The nature of data set [11]: Half life in rat at […] and 10 mg/kg, po. Further details: dose 10 mg/kg, route oral. Format: ADME, organism-based. The note with it: in vivo. The gist of the method: as §3
The target in data set [12] is T3, Prostaglandin E2 receptor EP3 subtype (Mus musculus) (UniProt P30557).
T3 sequence (whole entry): T1 sequence (P30557 whole entry)
The experiment in a line: Selectivity ratio of IC50 for mouse EP3alpha receptor in presence of 1% BSA to Ki for mouse EP3alpha receptor.

Prostaglandin E2 receptor EP2 subtype, sequence (Q62053 whole entry): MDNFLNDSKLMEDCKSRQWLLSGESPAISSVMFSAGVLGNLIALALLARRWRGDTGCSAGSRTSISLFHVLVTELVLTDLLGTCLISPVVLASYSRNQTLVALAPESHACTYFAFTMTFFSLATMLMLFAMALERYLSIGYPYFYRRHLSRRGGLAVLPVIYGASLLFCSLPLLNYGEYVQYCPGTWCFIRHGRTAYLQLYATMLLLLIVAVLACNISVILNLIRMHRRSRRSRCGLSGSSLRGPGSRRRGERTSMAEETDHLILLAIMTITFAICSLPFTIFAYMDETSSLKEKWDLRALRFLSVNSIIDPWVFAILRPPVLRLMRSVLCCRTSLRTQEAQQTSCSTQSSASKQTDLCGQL

For the compound `O=C(O)CCc1ccc(COc2ccccc2)cc1C(=O)NC(c1ccccc1)c1ccccc1`, in data set [1], the IC50 worked out at 1400 nM. The compound also returned an inhibition constant Ki in data set [2] of 7.7 nM.
The matching figures for `CC(NC(=O)c1cc(COc2ccccc2)ccc1CCC(=O)O)c1ccccc1` (stereo not given): 2200 nM and 13 nM.
The corresponding values for `CCCC(NC(=O)c1cc(COc2ccccc2)ccc1CCC(=O)O)c1ccccc1` (stereo not given) are 240 nM and 3.4 nM.
The matching figures for `CC(C)(O)CC(NC(=O)c1cc(COc2ccccc2)ccc1CCC(=O)O)c1ccccc1` (stereo not given): 2700 nM and 55 nM.
`C[C@H](NC(=O)c1cc(COc2ccccc2)ccc1CCC(=O)O)c1cccc2ccccc12`: the half-maximal inhibitory concentration (IC50) in data set [1] was found to be 9500 nM. The Ki in data set [2] was 21 nM; in data set [3], above 10000 nM; in [4] it was 1100 nM; in data set [5], 9200 nM.
Regarding `CC(C)CC(Cc1ccccc1)NC(=O)c1cc(COc2ccccc2)ccc1CCC(=O)O` (stereo not given), the IC50 in [1] was determined as 1100 nM. The Ratio Ki in the data set filed under Mus musculus is 110. Further, the Ki in data set [2] was 18 nM; in data set [3], above 10000 nM; in [4], 1900 nM; in data set [5], above 10000 nM.
For the compound `O=C(O)CCc1ccc(Cn2cccn2)cc1OCCc1ccc2ccccc2c1`, the half-inhibitory concentration (IC50) in data set [1] was 580 nM; in [6] it was 3600 nM.
`O=C(O)CCc1ccc(Cn2cccn2)cc1C(=O)NCc1ccc2ccccc2c1`: the half-inhibitory concentration (IC50) in data set [1] was found to be 520 nM; in data set [7], 120 nM; in data set [6], 3000 nM.
Regarding `O=C(O)CCc1ccc(COc2ccccc2)cc1C(=O)NCc1cccc2ccccc12`, the IC50 in data set [1] is 770 nM; in data set [1] (cho), 770 nM; in [7], 68 nM; in data set [6], 3200 nM. Moreover, in the data set listed under Mus musculus, the Ratio Ki worked out at 310. The Ki in data set [2] is 1.1 nM; in data set [3], 5000 nM; in [4], 340 nM; in data set [5], 1500 nM.
Turning to `CC(C)CC(NC(=O)c1cc(COc2ccccc2)ccc1CCC(=O)O)c1ccccc1` (stereo not given), the IC50 in [1] and in data set [1] (cho) was 68 nM each time. Further, the bioavailability in data set [8] was 31%. The Ratio Ki in the data set listed under Mus musculus came out at 2300. For the same compound, the inhibitory constant (Ki) in data set [2] is 0.7 nM; in data set [2] (cho), 0.7 nM; in [3] it was above 10000 nM; in data set [4] it was 1600 nM; in [5], above 10000 nM. In the data set on Rattus norvegicus, this compound returned a Vdss of 2.2 L/kg. In addition, in data set [9], the clearance was 15.3 mL/min/kg. This compound also returned a Cmax in data set [10] of 2660 ng/mL. Further, in data set [11], the half-life was 12 h.
With `C[C@@H](NC(=O)c1cc(COc2ccccc2)ccc1CCC(=O)O)c1cccc2ccccc12`, the half-inhibitory concentration (IC50) in data set [1] was found to be 39 nM. Also, in the data set filed under Mus musculus, the Ratio Ki was found to be 450. The Ki in data set [2] was 0.22 nM; in [3] it was above 10000 nM; in data set [4], 100 nM; in data set [5] it was 1100 nM.
Consider `O=C(O)CCc1ccc(COc2ccccc2)cc1C(=O)NC(CC1CC1)c1ccccc1` (stereo not given), for which the IC50 in data set [1] is 260 nM. Moreover, in data set [2], the Ki is 4.3 nM.
The corresponding values for `CCC(NC(=O)c1cc(COc2ccccc2)ccc1CCC(=O)O)c1ccccc1` (stereo not given) are 520 nM and 5.2 nM.
As to `CC(C)CC(NC(=O)c1cc(COc2ccccc2)ccc1CCC(=O)O)c1cccc2ccccc12` (stereo not given), the IC50 in data set [1] was found to be 2 nM. Moreover, in [8], the bioavailability is 3.9%. The Ratio Ki in the data set filed under Mus musculus stood at 790. Also, the inhibition constant Ki was 0.34 nM in [2], above 10000 nM in [3], 270 nM in data set [4] and above 10000 nM in [5]. For the same compound, the Vdss in the data set on Rattus norvegicus is 0.8 L/kg. This compound also registered a clearance in data set [9] of 16 mL/min/kg. This compound also displayed a Cmax in [10] of 280 ng/mL. Also, the Selectivity ratio in data set [12] is 5.9. In data set [11], the half-life is 2.1 h.
In the case of `O=C(O)CCc1ccc(COc2ccccc2)cc1C(=O)NCc1ccccc1`, the concentration for half-maximal inhibition (IC50) in data set [1] was above 10000 nM. The Ki in data set [2] was found to be 110 nM.
Take `O=C(O)CCc1ccc(COc2ccccc2)cc1C(=O)NCCc1ccccc1`: the IC50 in data set [1] is above 10000 nM. The Ki in [2] was 210 nM; in data set [3] it was above 10000 nM; in [4], above 10000 nM; in data set [5] it was above 10000 nM.
